Results pooled from the literature.
Lines come from different studies, so protocols differ.
PSMB6/PSMB5/PSMB7: PSMB6/PSMB5/PSMB7 (Homo sapiens, UniProt P28072+P28074+Q99436)
NTRK3: NT-3 growth factor receptor (NTRK3, Homo sapiens, UniProt Q16288)
TNKS: Poly [ADP-ribose] polymerase tankyrase-1 (TNKS, Homo sapiens, UniProt O95271)

`COC(=O)[C@@]12Oc3c(c(O)cc4c3[C@@H]3C=C[C@]5(C4)C(=C(O)c4c(O)cc(C)cc4[C@@H]5OC(C)=O)C3=O)C(O)=C1C(=O)C=C[C@@H]2O` has an inhibition of 13% (PSMB6/PSMB5/PSMB7; enzyme activity in cells; inhibitor; MCF7; 20 µg/mL).
With `OCc1cc(C(O)CNCCCCCCOCCCCc2ccccc2)ccc1O` (stereo not shown) the inhibition was 15% (C-X-C chemokine receptor type 4 (CXCR4, Homo sapiens, UniProt P61073); calcium signal; antagonist; U87.CD4.CXCR4; 20 µM).
`CN1CCN(CC(=O)Nc2cccc(C(=O)Nc3ccc4[nH]ncc4c3)c2)CC1` gave an inhibition of 23% (NTRK3; enzyme activity; inhibitor; FRET; 1 µM).
`Cc1ccc(C)c(NC(=O)CSc2nnc(Cc3cc(=O)[nH]c(=O)[nH]3)n2-c2ccc(Cl)cc2)c1` gave an inhibition of 3% (TNKS; enzyme activity; inhibitor; 0.1 µM).
With `CCN(CC)CCNC(=O)c1c(C)[nH]c(/C=C2\C(=O)Nc3ccc(F)cc32)c1C` the inhibition was 11% (Dual specificity mitogen-activated protein kinase kinase 7 (MAP2K7, Homo sapiens, UniProt O14733); enzyme activity; inhibitor; 0.3 µM).
The inhibition of `CC1=C(/C=C/C(C)=C/C=C/C(C)=C/CO)C(C)(C)CCC1` is reported as 46% (Prothrombin (Rattus norvegicus, UniProt P18292); enzyme activity; inhibitor; 200 µg/mL).
The inhibition of `O=C(Nc1ccc2[nH]ncc2c1)c1cccc(NC(=S)Nc2ccc(C(F)(F)F)cc2)c1` is reported as 17.3% (NTRK3; enzyme activity; inhibitor; FRET; 1 µM).
For `COC(=O)c1c(O)ccc(O)c1C(=O)c1c(O)cc2c(c1O)[C@@H]1C=C[C@]3(C2)C(=C(O)c2c(O)cc(C)cc2[C@@H]3OC(C)=O)C1=O`, the inhibition was 55% (PSMB6/PSMB5/PSMB7; enzyme activity in cells; inhibitor; MCF7; 20 µg/mL).
`CN(C)C1CCN(CC#Cc2nn(C3CCCC3)c3nc(NCc4ccccc4)ncc23)C1` (stereo not shown) gave an inhibition of 5% (RAC-alpha serine/threonine-protein kinase (AKT1, Homo sapiens, UniProt P31749); enzyme activity; inhibitor; FRET; 1 µM).
With `Ic1cccc2cnccc12` the inhibition was 7% (TNKS; enzyme activity; inhibitor; 10 µM).
